From article PMC6689761 (International Journal of Nanomedicine, 2019)
Read-outs that look alike come from different tables or passages of the source.

What was measured:
Aqueous solubility = assay type: physicochemical; conditions: water, 24 hrs, room temperature
Method in brief: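 Excess drug mixed in water 24 hrs at room temperature, spun 20,000× g for 10 mins. Supernatant quantified by reversed-phase UPLC on C18 at 1.0 mL/min. Parent run in 95% 20 mM ammonium acetate/5% ACN, pH 3.9, detected at 272 nm. Prodrug run in 90% methanol/10% water, detected at 280 nm. Peak areas compared with 0.05–50 µg/mL standards in methanol.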

HIV-1ADA [1] = assay: EC50 by HIV-1 RT activity in MDMs; assay type: cell-based; conditions: HIV-1ADA MOI 0.1, HIV-1 RT activity
Method in brief: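 Human MDMs pretreated 1 hr with 0.01–1000 nM test compound, then exposed to HIV-1ADA at MOI 0.1 for 4 hrs. RT activity measured in collected media. EC50 taken as 50% inhibitory concentration from nonlinear-regression concentration–response fits.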

[2] = tested on: human monocyte-derived macrophages (MDMs); assay: MTT cytotoxicity assay in MDMs; assay type: cell-based; conditions: up to 100 µM, 4 days of exposure
Method in brief: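 Monocytes plated at 80,000 cells/well and differentiated to macrophages. Exposed to 10–400 µM test compound or nanoformulation for 4 days. Washed, then MTT (5 mg/mL) added for 45 mins at 37°C. Formazan dissolved in DMSO and absorbance read at 490 nm. Values normalised to untreated cells; at least three biological replicates.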

[3] = tested on: human monocyte-derived macrophages (MDMs); assay: Nanoparticle macrophage uptake and retention; assay type: cell-based; conditions: 100 µM
HIV-1ADA [4] = assay: Antiretroviral efficacy in drug-preloaded MDMs; assay type: cell-based
Method in brief: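 Human monocytes from HIV- and hepatitis-seronegative donors, elutriated and differentiated to MDMs. Cells exposed to 100 µM test drug or nanoformulation for 8 hrs, PBS-washed, then challenged with HIV-1ADA (MOI 0.1) for 18 hrs at times from 0 hr to 15 days after loading. Cultured 10 more days, medium changed every other day. Day-10 medium RT activity and p24 immunocytochemistry on 4% paraformaldehyde-fixed cells; uninfected and infected controls.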

[5] = PK and biodistribution in rats after IM injection; assay type: in vivo, Sprague-Dawley rats; conditions: rat
[6] = assay type: in vivo, Sprague-Dawley rats; conditions: rat, IM
Method in brief: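 Male Sprague-Dawley rats dosed IM (caudal thigh) at 45, 75 or 100 mg/kg FTC-equivalents. Cells from fresh blood, spleen and lymph nodes isolated, stored in 70% methanol and counted. Triphosphate separated from mono- and diphosphates on QMA cartridges, then dephosphorylated with type XA sweet potato acid phosphatase. Isotope-labelled lamivudine internal standard added after incubation (final 0.5 ng/mL). Mean±SEM, n=3–5.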

[7] = reported value, no reference given; cited from earlier work

aqueous solubility (Aqueous solubility): 134 mg/mL
EC50 (HIV-1ADA [1]): 79 nM
highest intracellular FTC-TP concentration ([3]; after 8 hrs): 10 pmol/10^6 cells
FTC plasma level ([5]; 45 mg/kg FTC-equivalents, day 1): 25 ng/mL
FTC level in liver ([5]; 45 mg/kg, day 7): 2.6 ng/g
FTC level in lymph nodes ([5]; 45 mg/kg, day 7): 17 ng/g
FTC level in spleen ([5]; 45 mg/kg, day 7): 0 ng/g
FTC plasma level ([5]; 45 mg/kg, day 7): 0 ng/mL
FTC plasma level ([5]; 75 mg/kg FTC-equivalents, day 1): 34 ng/mL
FTC level in liver ([5]; 75 mg/kg, day 7): 14 ng/g
FTC level in lymph nodes ([5]; 75 mg/kg, day 7): 6 ng/g
FTC level in spleen ([5]; 75 mg/kg, day 7): 1.6 ng/g
FTC plasma level ([5]; 75 mg/kg, day 7): 3 ng/mL
FTC plasma level ([5]; 100 mg/kg FTC-equivalents, day 1): 52 ng/mL
FTC level in liver ([5]; 100 mg/kg, day 7): 0.6 ng/g
FTC level in lymph nodes ([5]; 100 mg/kg, day 7): 8 ng/g
FTC level in spleen ([5]; 100 mg/kg, day 7): 6 ng/g
FTC plasma level ([5]; 100 mg/kg, day 7): 1.4 ng/mL
FTC plasma levels compared to NMFTC treatment ([5]; 2 hrs): several fold higher
FTC-TP level in PBMCs ([6]; 45 mg/kg, day 1): 100 fmol/10^6 cells
FTC-TP level in PBMCs ([6]; 45 mg/kg, day 7): 6 fmol/10^6 cells
FTC-TP level in PBMCs ([6]; 75 mg/kg, day 1): 133 fmol/10^6 cells
FTC-TP level in PBMCs ([6]; 75 mg/kg, day 7): 7 fmol/10^6 cells
FTC-TP level in PBMCs ([6]; 100 mg/kg, day 1): 163 fmol/10^6 cells
FTC-TP level in PBMCs ([6]; 100 mg/kg, day 7): 8 fmol/10^6 cells
fold higher PBMC FTC-TP levels compared to NMFTC treatment ([6]; 2 hrs): 2–3 fold
FTC-TP levels in lymph node cells ([6]; day 1, across doses): 4–7 fmol/10^6 cells
FTC-TP levels in spleen ([6]; day 1, across doses): 6–13 fmol/10^6 cells
FTC-TP levels in lymph node cells ([6]; day 7, regardless of dose): 1–2 fmol/10^6 cells
FTC-TP levels in spleen ([6]; day 7, regardless of dose): 2–3 fmol/10^6 cells
Substance: 2`-deoxy-5-fluoro-3`thiacytidine [FTC]
MDM viability (MTT) [2]: did not affect MDM viability
intracellular drug levels ([3]; uptake over 24 hrs): minimal detectable intracellular drug levels
inhibition of viral RT activity (HIV-1ADA [4]; MDMs preloaded 100 µM 8 hrs, challenge at 24 hrs): 30%
HIV-1 p24 antigen staining (HIV-1ADA [4]; by 12 hrs following treatment): HIV-1 p24+ cells were observed
HIV-1 p24 antigen staining (HIV-1ADA [4]; by day 1): no effect
HIV-1 RT activity in pre-exposed MDMs (HIV-1ADA [4]; challenge beyond day 1): did not have effect
IC90 [7]: 0.014 µg/mL
reported 50% inhibitory concentration (IC50) [7]: 0.008 µg/mL
